In ChEMBL document CHEMBL3351612, “Merremins A-G, resin glycosides from Merremia hederacea with multidrug resistance reversal activity” (J Nat Prod, 2014):

Experiments:
[1] = Multidrug resistance reversal activity in human KB/VCR cells assessed as reduction in vinblastine IC50 at 25 uM incubated for 72 hrs by sulforhodamine B assay relative to untreated control; type: functional
How it was run: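 KB/VCR cells seeded 24 h, then given vinblastine serial dilutions (0.125–1 μM) with or without 25 μM sample for 72 h at 37 °C, 5% CO2. Cells fixed in 10% TCA (4 °C, 1 h), stained 15 min with 0.4% SRB in 1% HOAc, dye dissolved in 10 mM Tris base, A510 read. Fold reversal = IC50 of drug alone / IC50 with sample.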

[2] = Toxicity against human KB/VCR cells assessed as inhibition of cell growth at 25 uM incubated for 72 hrs by sulforhodamine B assay; type: cell-based; settings: read-out: GI

Row | SMILES | Ratio IC50 [1] | inhibition at 72 h, 25 µM [2]
1 | CCCCC[C@H]1CCCCCCCCCC(=O)O[C@H]2[C@H](O[C@H]3[C@H](O1)O[C@H](C)[C@H](O)[C@@H]3OC(C)=O)O[C@@H](C)[C@H](O[C@@H]1O[C@@H](C)[C@H](O[C@@H]3O[C@@H](C)[C@H](OC(=O)[C@@H](C)CC)[C@@H](O)[C@H]3O)[C@@H](O[C@@H]3O[C@H](CO)[C@@H](O)[C@H](O)[C@H]3O)[C@H]1OC(=O)[C@@H](C)CC)[C@H]2O | 2.3 | 0.91%
2 | CCCCCCCC(=O)O[C@H]1[C@H](O[C@@H]2[C@@H](O)[C@H]3OC(=O)CCCCCCCCC[C@H](CCCCC)O[C@@H]4O[C@H](C)[C@H](OC(C)=O)[C@H](O)[C@H]4O[C@@H]3O[C@H]2C)O[C@@H](C)[C@H](O[C@@H]2O[C@@H](C)[C@H](OC(=O)[C@@H](C)CC)[C@@H](O)[C@H]2O)[C@H]1O[C@@H]1O[C@H](CO)[C@@H](O)[C@H](O)[C@H]1O |  | 93.8%
3 | CCCCC[C@H]1CCCCCCCCCC(=O)O[C@H]2[C@H](O[C@H]3[C@H](O1)O[C@H](C)[C@H](OC(C)=O)[C@@H]3O)O[C@@H](C)[C@H](O[C@@H]1O[C@@H](C)[C@H](O[C@@H]3O[C@@H](C)[C@H](OC(=O)[C@@H](C)CC)[C@@H](O)[C@H]3O)[C@@H](O[C@@H]3O[C@H](CO)[C@@H](O)[C@H](O)[C@H]3O)[C@H]1OC(=O)[C@@H](C)CC)[C@H]2O |  | 97.8%
4 | CCCCCCCCCC(=O)O[C@H]1[C@H](O[C@@H]2[C@@H](O)[C@H]3OC(=O)CCCCCCCCC[C@H](CCCCC)O[C@@H]4O[C@H](C)[C@H](OC(C)=O)[C@H](O)[C@H]4O[C@@H]3O[C@H]2C)O[C@@H](C)[C@H](O[C@@H]2O[C@@H](C)[C@H](OC(=O)[C@@H](C)CC)[C@@H](O)[C@H]2O)[C@H]1O[C@@H]1O[C@H](CO)[C@@H](O)[C@H](O)[C@H]1O |  | 96.6%
5 | CCCCC[C@H]1CCCCCCCCCC(=O)O[C@H]2[C@@H](O)[C@H](O[C@H]3[C@H](O1)O[C@H](C)[C@H](O)[C@@H]3O)O[C@@H](C)[C@@H]2O[C@@H]1O[C@@H](C)[C@H](O[C@@H]2O[C@@H](C)[C@H](O)[C@@H](O)[C@H]2O)[C@@H](O[C@@H]2O[C@H](CO)[C@@H](O)[C@H](O)[C@H]2O)[C@H]1OC(=O)[C@@H](C)CC | 15.8 | -0.08%
6 | CCCCC[C@@H](CCCCCCCCCC(=O)OC)O[C@@H]1O[C@H](C)[C@H](O)[C@H](O)[C@H]1O[C@@H]1O[C@@H](C)[C@H](O[C@@H]2O[C@@H](C)[C@H](O[C@@H]3O[C@@H](C)[C@H](OC(=O)[C@@H](C)CC)[C@@H](O)[C@H]3O)[C@@H](O[C@@H]3O[C@H](CO)[C@@H](O)[C@H](O)[C@H]3O)[C@H]2O)[C@@H](O)[C@H]1O | 2.5 | 0.23%
7 | CCCCCCCCCC(=O)O[C@H]1[C@H](O[C@@H]2[C@@H](O)[C@H]3OC(=O)CCCCCCCCC[C@H](CCCCC)O[C@@H]4O[C@H](C)[C@H](O)[C@H](O)[C@H]4O[C@@H]3O[C@H]2C)O[C@@H](C)[C@H](O[C@@H]2O[C@@H](C)[C@H](OC(=O)[C@@H](C)CC)[C@@H](O)[C@H]2O)[C@H]1O[C@@H]1O[C@H](CO)[C@@H](O)[C@H](O)[C@H]1O |  | 96.7%
8 | CCCCC[C@H]1CCCCCCCCCC(=O)O[C@H]2[C@@H](O)[C@H](O[C@H]3[C@H](O1)O[C@H](C)[C@H](O)[C@@H]3O)O[C@@H](C)[C@@H]2O[C@@H]1O[C@@H](C)[C@H](O[C@@H]2O[C@@H](C)[C@H](OC(=O)[C@@H](C)CC)[C@@H](OC(=O)/C=C/c3ccccc3)[C@H]2O)[C@@H](O[C@@H]2O[C@H](CO)[C@@H](O)[C@H](O)[C@H]2O)[C@H]1OC(=O)[C@@H](C)CC |  | 91.1%
9 | CCCCC[C@H]1CCCCCCCCCC(=O)O[C@H]2[C@H](O[C@H]3[C@H](O1)O[C@H](C)[C@H](O)[C@@H]3O)O[C@@H](C)[C@H](O[C@@H]1O[C@@H](C)[C@H](O[C@@H]3O[C@@H](C)[C@H](OC(=O)[C@@H](C)CC)[C@@H](O)[C@H]3O)[C@@H](O[C@@H]3O[C@H](CO)[C@@H](O)[C@H](O)[C@H]3O)[C@H]1OC(=O)[C@@H](C)CC)[C@H]2O [MURUCOIDIN IV] |  | 97.5%
10 | CCCCC[C@H]1CCCCCCCCCC(=O)O[C@H]2[C@@H](O)[C@H](O[C@H]3[C@H](O1)O[C@H](C)[C@H](O)[C@@H]3O)O[C@@H](C)[C@@H]2O[C@@H]1O[C@@H](C)[C@H](O[C@@H]2O[C@@H](C)[C@H](OC(=O)[C@@H](C)CC)[C@@H](O)[C@H]2O)[C@@H](O[C@@H]2O[C@H](CO)[C@@H](O)[C@H](O)[C@H]2O)[C@H]1OC(=O)[C@@H](C)CC [MURUCOIDIN V] | 142.5 | 7.72%
